{
  "source": "ChEMBL document CHEMBL2163310",
  "about": "“Critical effect of peptide cyclization on the potency of peptide inhibitors against Dengue virus NS2B-NS3 protease” (J Med Chem, 2012)",
  "key": {"[1]": {"test": "Chemical stability after 30 mins in presence of trypsin", "assay_type": "physicochemical", "settings": "isolated protein, 0.5 h", "method_in_brief": "(§1)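 Peptide incubated with trypsin in 0.05 M Tris-HCl pH 7.8, 20 mM CaCl2 at 37 °C, or with cathepsin S in 50 mM NaAc pH 4.5, 25 mM NaCl, 5 mM DTT at room temperature. Digests analysed on HPLC C18 analytical column for remaining intact peptide.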"}, "[2]": {"test": "Inhibition of Dengue Virus 2 NS2B-NS3 protease using Benzoyl-Nle-Lys-Arg-Arg-AMC as substrate incubated for 3 mins prior to substrate addition by fluorimetric analysis", "set-up": "species or system dengue virus type 2", "method_in_brief": "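Ki by Dixon plot (1/v vs inhibitor) at 33 and 66 μM substrate. Fluorescence ex 356/em 438 nm; triplicate means.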"}, "[3]": {"test": "Inhibition of trypsin using N-benzoyl-DL-arginine-p-nitroanilide as substrate by […] analysis"}, "dengue virus type 2": {"tested_on": "dengue virus type 2", "test": "Inhibition of Dengue Virus 2 NS2B-NS3 protease using Benzoyl-Nle-Lys-Arg-Arg-AMC as substrate at 167 uM incubated for 3 mins prior to substrate addition by fluorimetric analysis", "method_in_brief": "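Enzyme preincubated with inhibitor for 3 min at 37 °C before adding Bz-Nle-Lys-Arg-Arg-AMC substrate. Residual activity read by fluorescence, excitation 356 nm, emission 438 nm. Triplicate measurements averaged.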"}, "[4]": {"test": "Chemical stability assessed as compound remaining after 4 hrs in presence of trypsin", "assay_type": "physicochemical", "settings": "read-out: Stability", "method_in_brief": "as §1"}, "[5]": {"test": "Chemical stability assessed as compound remaining after 4 hrs in presence of cathepsin S", "assay_type": "physicochemical", "method_in_brief": "as §1"}, "[6]": {"test": "Drug degradation assessed as compound activity lost at 3.3 uM measured every 30 mins of 2.5 hrs in presence of Dengue Virus 2 NS2B-NS3 protease", "assay_type": "physicochemical", "settings": "Dengue virus 2, Dengue virus 2 NS2B-NS3 protease; read-out: Drug degradation"}, "[7]": {"test": "Drug degradation assessed as compound activity lost at 6.7 uM measured every 30 mins of 2.5 hrs in presence of Dengue Virus 2 NS2B-NS3 protease", "assay_type": "physicochemical", "settings": "Dengue virus 2, Dengue virus 2 NS2B-NS3 protease; read-out: Drug degradation"}, "[8]": {"test": "Chemical stability at 16. 7 uM measured every 30 mins of 2.5 hrs in presence of Dengue Virus 2 NS2B-NS3 protease", "assay_type": "physicochemical"}},
  "note": "Activity calls are given as the source filed them. The rule behind the calls is not given here. Positions of bridges follow the written chain, without caps; N, C: chain ends. Residues, ends and D or L forms follow the SMILES beside them.",
  "data": [
    {"compound": "H-CAGKRKSG-OH", "values": [
      {"measurement": "Stability", "setting": "[1]", "result": "Stable"},
      {"measurement": "Ki", "setting": "[2]", "result": 42, "unit": "µM"}
    ]},
    {"compound": "NCCCC[C@@H]1NC(=O)[C@H](Cc2ccc(O)cc2)NC(=O)CNC(=O)[C@@H](N)CSSC[C@@H](C(=O)O)NC(=O)CNC1=O", "note": "(H-CGYKGC-OH; disulfide 1-6)", "values": [
      {"measurement": "Ki", "setting": "[2]", "result": 12, "unit": "µM"}
    ]},
    {"compound": "CC(C)C[C@@H]1NC(=O)CNC(=O)[C@H](Cc2ccc(O)cc2)NC(=O)CNC(=O)[C@@H](N)CSSC[C@@H](C(=O)O)NC1=O", "note": "(H-CGYGLC-OH; disulfide 1-6)", "values": [
      {"measurement": "Ki", "setting": "[2]", "result": "> 100", "unit": "µM"}
    ]},
    {"compound": "CC(C)C[C@@H]1NC(=O)[C@H](CCCCN)NC(=O)[C@H](Cc2ccc(O)cc2)NC(=O)CNC(=O)[C@@H]2CSSC[C@H](NC1=O)C(=O)N[C@@H](Cc1cnc[nH]1)C(=O)N1C[C@H](O)C[C@H]1C(=O)N[C@H](C(=O)O)CSSC[C@H](NC(=O)[C@@H](NC(=O)CNC(=O)[C@@H](N)CC(N)=O)C(C)C)C(=O)N2", "values": [
      {"measurement": "Ki", "setting": "[2]", "result": 9, "unit": "µM"}
    ]},
    {"compound": "CC(C)C[C@@H]1NC(=O)[C@H](CCCCN)NC(=O)C(Cc2ccc(O)cc2)NC(=O)CNC(=O)[C@@H](N)CSSC[C@@H](C(=O)O)NC1=O", "note": "(single isomer, unassigned)", "values": [
      {"measurement": "Ki", "setting": "[3]", "result": "> 100", "unit": "µM"},
      {"measurement": "Ki", "setting": "[2]", "result": 12.5, "unit": "µM"},
      {"measurement": "inhibition", "setting": "dengue virus type 2", "result": "inactive"}
    ]},
    {"compound": "C[C@@H]1NC(=O)[C@@H](CS)NC(=O)CNC(=O)[C@H](CO)NC(=O)[C@H](CCCCN)NC(=O)[C@H](CCCNC(=N)N)NC(=O)C(CCCCN)NC(=O)CNC1=O", "note": "(single isomer, unassigned)", "values": [
      {"measurement": "Ki", "setting": "[3]", "result": "> 100", "unit": "µM"},
      {"measurement": "remaining at 4 h", "setting": "[4]", "result": 50, "unit": "%"},
      {"measurement": "Stability", "setting": "[5]", "result": "Stable"},
      {"measurement": "metabolised at 2.5 h, 3.3 µM", "setting": "[6]", "result": 25, "unit": "%"},
      {"measurement": "Ki", "setting": "[2]", "result": 2.2, "unit": "µM"}
    ]},
    {"compound": "CC(C)C[C@@H]1NC(=O)[C@H](CCCCN)NC(=O)[C@H](CCCNC(=N)N)NC(=O)C(CCCCN)NC(=O)CNC(=O)[C@@H](N)CSSC[C@@H](C(=O)O)NC1=O", "note": "(single isomer, unassigned)", "values": [
      {"measurement": "metabolised at 2.5 h, 6.7 µM", "setting": "[7]", "result": 50, "unit": "%"},
      {"measurement": "metabolised at 2.5 h, 3.3 µM", "setting": "[6]", "result": 50, "unit": "%"},
      {"measurement": "Ki", "setting": "[2]", "result": 2.5, "unit": "µM"}
    ]},
    {"compound": "N=C(N)NCCC[C@@H]1NC(=O)[C@H](CCCCN)NC(=O)[C@H](Cc2ccc(O)cc2)NC(=O)CNC(=O)[C@@H](N)CSSC[C@@H](C(=O)O)NC1=O", "note": "(H-CGYKRC-OH; disulfide 1-6)", "values": [
      {"measurement": "Ki", "setting": "[2]", "result": 5, "unit": "µM"}
    ]},
    {"compound": "N=C(N)NCCC[C@@H]1NC(=O)C(CCCCN)NC(=O)CNC(=O)[C@@H](N)CSSC[C@@H](C(=O)O)NC(=O)[C@H](CO)NC(=O)[C@H](CCCCN)NC1=O", "note": "(single isomer, unassigned)", "values": [
      {"measurement": "Ki", "setting": "[3]", "result": "> 100", "unit": "µM"},
      {"measurement": "metabolised at 2.5 h, 6.7 µM", "setting": "[7]", "result": 50, "unit": "%"},
      {"measurement": "metabolised at 2.5 h, 3.3 µM", "setting": "[6]", "result": 50, "unit": "%"},
      {"measurement": "Ki", "setting": "[2]", "result": 1.4, "unit": "µM"}
    ]},
    {"compound": "CC(C)C[C@@H]1NC(=O)[C@H](CCCCN)NC(=O)CNC(=O)CNC(=O)[C@@H](N)CSSC[C@@H](C(=O)O)NC1=O", "note": "(H-CGGKLC-OH; disulfide 1-6)", "values": [
      {"measurement": "Ki", "setting": "[2]", "result": 15.1, "unit": "µM"}
    ]},
    {"compound": "N=C(N)NCCC[C@@H]1NC(=O)C(CCCCN)NC(=O)CNC(=O)[C@@H](N)CSSC[C@@H](C(=O)O)NC(=O)[C@H](CCCNC(=N)N)NC1=O", "note": "(single isomer, unassigned)", "values": [
      {"measurement": "Ki", "setting": "[2]", "result": 3.5, "unit": "µM"}
    ]},
    {"compound": "C[C@@H]1NC(=O)CNC(=O)[C@H](CO)NC(=O)[C@H](CCCCN)NC(=O)[C@H](CCCNC(=N)N)NC(=O)C(CCCCN)NC(=O)CNC1=O", "note": "(single isomer, unassigned)", "values": [
      {"measurement": "Stability", "setting": "[8]", "result": "Stable"},
      {"measurement": "Ki", "setting": "[2]", "result": 11.3, "unit": "µM"}
    ]}
  ]
}
